Measurements as given in paper PMC8965017 (International Journal of Nanomedicine, 2022).

Tests used:
MDA-MB-231 cells [1] = assay: Cell uptake of C6-labelled micelles; format: cell-based, human; conditions: MDA-MB-231, 1 h and 4 h
In short: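 Coumarin 6 was loaded into the polymer micelles by film dispersion. MDA-MB-231 cells were seeded overnight at 1×10^4 cells/well and given free C6 or C6-micelles; one group was pretreated with HA (10 mg/mL) for 0.5 h to block the receptor. After 1 h or 4 h at 37°C, cells were PBS-washed three times, paraformaldehyde-fixed for 10 min, DAPI-stained for 10 min at room temperature and viewed by fluorescence microscopy.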

[2] = system: MDA-MB-231 tumor-bearing mice; assay: In vivo antitumor efficacy; parameters: species or system BALB/c nude mice; conditions: 5 mg/kg once every 3 days, 6 times, day 18
In short: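 Female BALB/c nude mice aged 4–5 weeks carried subcutaneous MDA-MB-231 tumours. At about 100 mm3 they were randomised into 5 groups (n = 6): PBS, single drugs, combination or nanoparticles. From day 0, intravenous doses of 5 mg/kg were given every 3 days, 6 times in total. Tumour length and width were measured by caliper before each dose to calculate volume, and tumours were excised after the last dose.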

MDA-MB-231 cells [3] = assay: In vitro cytotoxicity, MTT assay; format: cell-based, human; conditions: 5-100 μM, 24 and 48 h
In short: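 MDA-MB-231 cells were seeded at 1×10^4 cells/well for 24 h. Medium was then replaced with single drugs, their combination or the nanoparticle formulation at 5, 10, 20, 50, 75 and 100 μM. After 24 or 48 h, MTT was added for 4 h and absorbance was read at 490 nm. Survival was calculated from blank, treated and control OD; mean ± SD, n = 3.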

MDA-MB-231 cells [4] = assay: Calcein-AM/PI staining; format: cell-based, human; conditions: DAS concentration 10 µM, 24 h
In short: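 MDA-MB-231 cells (RPMI-1640, 10% FBS, 1% penicillin-streptomycin; 37°C, 5% CO2) were seeded at 1×10^4 cells/well and grown overnight. They were then exposed for 24 h to free drugs, their combination or the nanoparticle formulation at a DAS concentration of 10 µM. Cells were stained with calcein-AM/PI at 37°C for 30 min and imaged by fluorescence microscopy.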

In vivo safety = assay: In vivo safety; parameters: species or system BALB/c nude mice; conditions: after treatment
In short: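 At the end of treatment, blood from the MDA-MB-231 xenograft-bearing nude mice was assayed for serum AST, ALT, AKP, BUN and creatinine. Major organs (heart, liver, spleen, lung, kidney) were taken for HE staining. Mean ± SD, n = 3.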

CCN(CC)c1ccc2cc(-c3nc4ccccc4s3)c(=O)oc2c1 [C6, coumarin 6]
cellular uptake (green fluorescence of C6) (MDA-MB-231 cells [1]): weak green fluorescence

Cc1nc(Nc2ncc(C(=O)Nc3c(C)cccc3Cl)s2)cc(N2CCN(CCO)CC2)n1 [DAS, Dasatinib]
tumor growth inhibition rate (TGI) [2]: 49.83%

O=C(c1cc(Cc2n[nH]c(=O)c3ccccc23)ccc1F)N1CCN(C(=O)C2CC2)CC1 [OLA, Olaparib]
toxicity to MDA-MB-231 cells (MTT) (MDA-MB-231 cells [3]): low toxicity | live/dead fluorescence (green living, red dead) (MDA-MB-231 cells [4]): no obvious red appearance | serum indicators of liver and renal function (AST, ALT, BUN, CRE) vs normal mice (In vivo safety): significantly increased
